Assay results published in ChEMBL document CHEMBL5724801, “EUbOPEN Chemogenomics Library - Multiplex” (2024).
Where “and” joins values, the source holds several entries; their conditions need not be identical. Equal values may be shown once.

How the values were obtained:
Type in all cases: toxicity, cell-based
[1] = system: U2OS; test: Multiplex assay against U2OS; settings: human
Method in brief: (§1)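 Values for tubulin, mitochondrial-mass and membrane-permeability phenotypes are per cents of cells with healthy nuclei. These cells were identified by CellPathfinder machine-learning gating of live cells that had been stained at seeding with Hoechst33342, BioTracker Green Microtubule Cytoskeleton Dye, MitoTracker Red and Annexin V Alexa Fluor 680 and imaged on a CQ1 microscope at 37°C and 5% CO2 after compound addition. The gating first set Hoechst high-intensity objects apart from normal cells, then split normal cells into healthy, pyknosed or fragmented nuclei, and pyknosed cells into mitotic or apoptotic.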

[2] = system: Fibroblast; test: Multiplex assay against human fibroblast; method in brief: as §1
[3] = system: HEK-293T; test: Multiplex assay against HEK293T; settings: human; method in brief: as §1
[4] = 12 h, 1 µM, compound concentration 1 uM
[5] = 12 h, 10 µM, compound concentration 10 uM
[6] = 24 h, 1 µM, compound concentration 1 uM
[7] = 24 h, 10 µM, compound concentration 10 uM
[8] = 48 h, 1 µM, compound concentration 1 uM
[9] = 48 h, 10 µM, compound concentration 10 uM

O=C(O)c1cc2ccccc2c(Cc2c(O)c(C(=O)O)cc3ccccc23)c1O [PAMOIC ACID]
Population Apoptotic (%) [1, 4]: 85% and 50% | Population Fragmented Nuclei (%) [1, 4]: 23% and 15% | Population Healthy Nuclei (%) [1, 4]: 68% and 73% | Population Hoechst High Intensity Objects (%) [1, 4]: 1% and 0% | Population Membrane Permeable-Phenotype (%) [1, 4]: 2% and 12% | Population Mitochondria Different-Phenotype (%) [1, 4]: 0% and 6% | Population Normal (%) [1, 4]: 98% and 100% | Population Pyknosed Nuclei (%) [1, 4]: 8% and 11% | Population Tubulin-Different-Phenotype (%) [1, 4]: 0% and 13% | Total Cell Count [1, 4]: 246 and 109 | Population Apoptotic (%) [1, 5]: 75% and 87% | Population Fragmented Nuclei (%) [1, 5]: 19% | Population Healthy Nuclei (%) [1, 5]: 75% | Population Hoechst High Intensity Objects (%) [1, 5]: 2% and 0% | Population Membrane Permeable-Phenotype (%) [1, 5]: 6% and 5% | Population Mitochondria Different-Phenotype (%) [1, 5]: 1% and 3% | Population Mitotic Cells (%) [1, 5]: 25% and 12% | Population Normal (%) [1, 5]: 97% and 100% | Population Pyknosed Nuclei (%) [1, 5]: 4% and 5% | Population Tubulin-Different-Phenotype (%) [1, 5]: 4% and 2% | Total Cell Count [1, 5]: 259 and 140 | Population Apoptotic (%) [1, 6]: 92% and 76% | Population Fragmented Nuclei (%) [1, 6]: 18% and 20% | Population Healthy Nuclei (%) [1, 6]: 72% and 70% | Population Hoechst High Intensity Objects (%) [1, 6]: 1% and 0% | Population Membrane Permeable-Phenotype (%) [1, 6]: 2% and 11% | Population Mitochondria Different-Phenotype (%) [1, 6]: 0% and 2% | Population Mitotic Cells (%) [1, 6]: 8% and 23% | Population Normal (%) [1, 6]: 98% and 99% | Population Pyknosed Nuclei (%) [1, 6]: 8% and 9% | Population Tubulin-Different-Phenotype (%) [1, 6]: 1% and 7% | Total Cell Count [1, 6]: 288 and 139 | Population Apoptotic (%) [1, 7]: 82% and 90% | Population Fragmented Nuclei (%) [1, 7]: 17% and 13% | Population Healthy Nuclei (%) [1, 7]: 76% and 79% | Population Hoechst High Intensity Objects (%) [1, 7]: 3% and 1% | Population Membrane Permeable-Phenotype (%) [1, 7]: 5% and 7% | Population Mitochondria Different-Phenotype (%) [1, 7]: 2% and 3% | Population Mitotic Cells (%) [1, 7]: 17% and 9% | Population Normal (%) [1, 7]: 96% and 98% | Population Pyknosed Nuclei (%) [1, 7]: 5% and 6% | Population Tubulin-Different-Phenotype (%) [1, 7]: 3% and 7% | Total Cell Count [1, 7]: 314 and 163 | Population Apoptotic (%) [1, 8]: 83% and 90% | Population Fragmented Nuclei (%) [1, 8]: 16% and 11% | Population Healthy Nuclei (%) [1, 8]: 74% and 76% | Population Hoechst High Intensity Objects (%) [1, 8]: 1% and 2% | Population Membrane Permeable-Phenotype (%) [1, 8]: 2% and 9% | Population Mitochondria Different-Phenotype (%) [1, 8]: 1% and 3% | Population Mitotic Cells (%) [1, 8]: 16% and 10% | Population Normal (%) [1, 8]: 98% and 97% | Population Pyknosed Nuclei (%) [1, 8]: 9% and 11% | Population Tubulin-Different-Phenotype (%) [1, 8]: 2% and 5% | Total Cell Count [1, 8]: 469 and 177 | Population Apoptotic (%) [1, 9]: 96% and 89% | Population Fragmented Nuclei (%) [1, 9]: 15% and 20% | Population Healthy Nuclei (%) [1, 9]: 77% and 66% | Population Hoechst High Intensity Objects (%) [1, 9]: 3% and 0% | Population Membrane Permeable-Phenotype (%) [1, 9]: 5% and 6% | Population Mitochondria Different-Phenotype (%) [1, 9]: 1% and 2% | Population Mitotic Cells (%) [1, 9]: 3% and 10% | Population Normal (%) [1, 9]: 96% and 99% | Population Pyknosed Nuclei (%) [1, 9]: 6% and 13% | Population Tubulin-Different-Phenotype (%) [1, 9]: 4% and 2% | Total Cell Count [1, 9]: 455 and 218 | Population Apoptotic (%) [2, 4]: 54% and 32% | Population Fragmented Nuclei (%) [2, 4]: 10% and 23% | Population Healthy Nuclei (%) [2, 4]: 81% and 56% | Population Hoechst High Intensity Objects (%) [2, 4]: 2% and 6% | Population Membrane Permeable-Phenotype (%) [2, 4]: 0% and 6% | Population Mitochondria Different-Phenotype (%) [2, 4]: 2% and 8% | Population Mitotic Cells (%) [2, 4]: 45% and 67% | Population Normal (%) [2, 4]: 97% and 93% | Population Pyknosed Nuclei (%) [2, 4]: 7% and 19% | Population Tubulin-Different-Phenotype (%) [2, 4]: 20% and 34% | Total Cell Count [2, 4]: 147 and 154 | Population Apoptotic (%) [2, 5]: 40% and 37% | Population Healthy Nuclei (%) [2, 5]: 80% and 51% | Population Hoechst High Intensity Objects (%) [2, 5]: 4% | Population Membrane Permeable-Phenotype (%) [2, 5]: 1% and 3% | Population Mitochondria Different-Phenotype (%) [2, 5]: 5% and 3% | Population Mitotic Cells (%) [2, 5]: 60% and 62% | Population Normal (%) [2, 5]: 95% | Population Pyknosed Nuclei (%) [2, 5]: 11% and 24% | Population Tubulin-Different-Phenotype (%) [2, 5]: 23% and 51% | Total Cell Count [2, 5]: 132 and 156 | Population Apoptotic (%) [2, 6]: 33% and 32% | Population Fragmented Nuclei (%) [2, 6]: 10% and 23% | Population Healthy Nuclei (%) [2, 6]: 86% and 58% | Population Hoechst High Intensity Objects (%) [2, 6]: 3% and 6% | Population Membrane Permeable-Phenotype (%) [2, 6]: 0% and 9% | Population Mitochondria Different-Phenotype (%) [2, 6]: 2% and 11% | Population Mitotic Cells (%) [2, 6]: 66% and 68% | Population Normal (%) [2, 6]: 96% and 93% | Population Tubulin-Different-Phenotype (%) [2, 6]: 17% and 39% | Total Cell Count [2, 6]: 156 and 147 | Population Apoptotic (%) [2, 7]: 50% and 40% | Population Healthy Nuclei (%) [2, 7]: 77% and 52% | Population Hoechst High Intensity Objects (%) [2, 7]: 2% and 5% | Population Membrane Permeable-Phenotype (%) [2, 7]: 1% and 3% | Population Mitochondria Different-Phenotype (%) [2, 7]: 1% and 5% | Population Mitotic Cells (%) [2, 7]: 50% and 59% | Population Normal (%) [2, 7]: 97% and 94% | Population Pyknosed Nuclei (%) [2, 7]: 13% | Population Tubulin-Different-Phenotype (%) [2, 7]: 20% and 39% | Total Cell Count [2, 7]: 138 and 170 | Population Apoptotic (%) [2, 8]: 25% and 38% | Population Fragmented Nuclei (%) [2, 8]: 12% and 23% | Population Healthy Nuclei (%) [2, 8]: 79% and 58% | Population Hoechst High Intensity Objects (%) [2, 8]: 4% and 3% | Population Membrane Permeable-Phenotype (%) [2, 8]: 0% and 9% | Population Mitochondria Different-Phenotype (%) [2, 8]: 2% and 8% | Population Mitotic Cells (%) [2, 8]: 75% and 61% | Population Normal (%) [2, 8]: 95% and 96% | Population Pyknosed Nuclei (%) [2, 8]: 8% and 17% | Population Tubulin-Different-Phenotype (%) [2, 8]: 23% and 44% | Total Cell Count [2, 8]: 155 and 152 | Population Apoptotic (%) [2, 9]: 50% and 60% | Population Fragmented Nuclei (%) [2, 9]: 19% and 32% | Population Healthy Nuclei (%) [2, 9]: 72% and 60% | Population Hoechst High Intensity Objects (%) [2, 9]: 5% and 3% | Population Membrane Permeable-Phenotype (%) [2, 9]: 2% and 3% | Population Mitochondria Different-Phenotype (%) [2, 9]: 5% and 1% | Population Mitotic Cells (%) [2, 9]: 50% and 40% | Population Normal (%) [2, 9]: 94% and 96% | Population Pyknosed Nuclei (%) [2, 9]: 7% and 6% | Population Tubulin-Different-Phenotype (%) [2, 9]: 29% and 28% | Total Cell Count [2, 9]: 136 and 156 | Population Apoptotic (%) [3, 4]: 30% and 58% | Population Fragmented Nuclei (%) [3, 4]: 9% and 7% | Population Healthy Nuclei (%) [3, 4]: 77% | Population Hoechst High Intensity Objects (%) [3, 4]: 7% and 6% | Population Membrane Permeable-Phenotype (%) [3, 4]: 0% | Population Mitochondria Different-Phenotype (%) [3, 4]: 38% and 60% | Population Mitotic Cells (%) [3, 4]: 69% and 41% | Population Normal (%) [3, 4]: 92% and 93% | Population Pyknosed Nuclei (%) [3, 4]: 12% and 15% | Population Tubulin-Different-Phenotype (%) [3, 4]: 23% and 21% | Total Cell Count [3, 4]: 432 and 303 | Population Apoptotic (%) [3, 5]: 34% and 52% | Population Fragmented Nuclei (%) [3, 5]: 8% and 4% | Population Healthy Nuclei (%) [3, 5]: 79% and 81% | Population Hoechst High Intensity Objects (%) [3, 5]: 8% | Population Membrane Permeable-Phenotype (%) [3, 5]: 0% | Population Mitochondria Different-Phenotype (%) [3, 5]: 44% and 55% | Population Mitotic Cells (%) [3, 5]: 65% and 47% | Population Normal (%) [3, 5]: 91% | Population Pyknosed Nuclei (%) [3, 5]: 12% and 13% | Population Tubulin-Different-Phenotype (%) [3, 5]: 34% and 26% | Total Cell Count [3, 5]: 446 and 275 | Population Apoptotic (%) [3, 6]: 29% and 40% | Population Fragmented Nuclei (%) [3, 6]: 8% and 5% | Population Healthy Nuclei (%) [3, 6]: 78% and 86% | Population Hoechst High Intensity Objects (%) [3, 6]: 6% | Population Membrane Permeable-Phenotype (%) [3, 6]: 1% and 0% | Population Mitochondria Different-Phenotype (%) [3, 6]: 22% and 39% | Population Mitotic Cells (%) [3, 6]: 70% and 59% | Population Normal (%) [3, 6]: 93% | Population Pyknosed Nuclei (%) [3, 6]: 12% and 7% | Population Tubulin-Different-Phenotype (%) [3, 6]: 16% | Total Cell Count [3, 6]: 559 and 378 | Population Apoptotic (%) [3, 7]: 29% and 41% | Population Fragmented Nuclei (%) [3, 7]: 9% and 5% | Population Healthy Nuclei (%) [3, 7]: 75% and 79% | Population Hoechst High Intensity Objects (%) [3, 7]: 5% and 7% | Population Membrane Permeable-Phenotype (%) [3, 7]: 0% | Population Mitochondria Different-Phenotype (%) [3, 7]: 27% and 43% | Population Mitotic Cells (%) [3, 7]: 70% and 58% | Population Normal (%) [3, 7]: 94% and 92% | Population Pyknosed Nuclei (%) [3, 7]: 14% and 15% | Population Tubulin-Different-Phenotype (%) [3, 7]: 22% and 18% | Total Cell Count [3, 7]: 592 and 365 | Population Apoptotic (%) [3, 8]: 18% and 48% | Population Fragmented Nuclei (%) [3, 8]: 11% and 8% | Population Healthy Nuclei (%) [3, 8]: 81% and 84% | Population Hoechst High Intensity Objects (%) [3, 8]: 2% and 7% | Population Membrane Permeable-Phenotype (%) [3, 8]: 1% and 0% | Population Mitochondria Different-Phenotype (%) [3, 8]: 13% and 27% | Population Mitotic Cells (%) [3, 8]: 81% and 51% | Population Normal (%) [3, 8]: 97% and 92% | Population Pyknosed Nuclei (%) [3, 8]: 7% and 6% | Population Tubulin-Different-Phenotype (%) [3, 8]: 10% and 11% | Total Cell Count [3, 8]: 998 and 494 | Population Apoptotic (%) [3, 9]: 24% and 36% | Population Fragmented Nuclei (%) [3, 9]: 13% and 11% | Population Healthy Nuclei (%) [3, 9]: 79% and 82% | Population Hoechst High Intensity Objects (%) [3, 9]: 3% and 7% | Population Membrane Permeable-Phenotype (%) [3, 9]: 0% | Population Mitochondria Different-Phenotype (%) [3, 9]: 18% and 27% | Population Mitotic Cells (%) [3, 9]: 75% and 64% | Population Normal (%) [3, 9]: 96% and 92% | Population Pyknosed Nuclei (%) [3, 9]: 7% and 5% | Population Tubulin-Different-Phenotype (%) [3, 9]: 10% and 12% | Total Cell Count [3, 9]: 879 and 517
